From paper PMC6361391 (Chemical communications (Cambridge, England), 2017)
Converted amounts (≈) assume the structure as drawn. Where a SMILES comes first, the peptide text is derived from it. Bridges are numbered along the chain shown (N, C = ends). [ ]: non-standard residue; d: D form. d(aIle) = CC[C@H](C)[C@@H](N)C(=O)O; dNMeF = CN[C@H](Cc1ccccc1)C(=O)O

How the values were obtained:
[1] = system: Staphylococcus epidermidis ATCC 14990; format: cell-based
[2] = system: Enterococcus durans ATCC 6056; format: cell-based
[3] = system: Bacillus subtilis ATCC 6051; format: cell-based
[4] = system: Escherichia coli ATCC 10798; format: cell-based
[5] = system: Streptococcus salivarius ATCC 13419; format: cell-based
[6] = cited from earlier work
Gram-positive bacteria = test: MIC assays, overall activity across the Gram-positive bacteria; format: cell-based; conditions: overall grade (good, moderate, poor) from the MIC assays
Outline: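 Five Gram-positive species, with E. coli as a Gram-negative negative control and the parent natural antibiotic as a positive control. The test compound was tested at 32, 16, 8, 4, 2, 1, 0.5 and 0.25 μg/mL (final), diluted from a 10 mg/mL stock in sterilized DMSO. Minimum inhibitory concentration was the read-out.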

[7] = system: Staphylococcus aureus ATCC 29213; format: cell-based
[8] = format: physicochemical; conditions: pH 7.4

Compound	MIC, Staphylococcus epidermidis ATCC 14990 [1]	MIC, Enterococcus durans ATCC 6056 [2]	MIC, Bacillus subtilis ATCC 6051 [3]	MIC, Escherichia coll ATCC 10798 [4]	MIC, Streptococcus salivarius ATCC 13419 [5]	MIC values reported previously ([6]; earlier report of the same group)	antibiotic activity (Gram-positive bacteria)	MIC, Staphylococcus aureus ATCC 29213 [7]	antibiotic activity ([6]; lysine scan of Arg10-teixobactin)	solubility in PBS buffer [8]	loss in activity relative to Arg10-teixobactin ([6]; residues 1 to 5 replaced with a dodecanoyl group)
CC[C@H](C)[C@H](NC(=O)[C@@H](Cc1ccccc1)NC)C(=O)N[C@@H](CO)C(=O)N[C@H](CCC(N)=O)C(=O)N[C@@H](C(=O)N[C@H](C(=O)N[C@@H](CO)C(=O)N[C@H]1C(=O)N[C@@H](C)C(=O)N[C@@H](CCCCN)C(=O)N[C@@H]([C@@H](C)CC)C(=O)O[C@H]1C)[C@@H](C)CC)[C@@H](C)CC [Lys10-teixobactin]	0.5 to 1 µg/mL	2 µg/mL (≈ 1.64 µM)	1 µg/mL (≈ 0.822 µM)	>32 µg/mL	0.5 µg/mL (≈ 0.411 µM)	0.25 to 1 µg/mL	good	0.5 µg/mL (≈ 0.411 µM)			
Lys3,Arg10-teixobactin									active		
CC[C@H](C)[C@H](NC(=O)[C@@H](Cc1ccccc1)NC)C(=O)N[C@@H](CO)C(=O)N[C@H](CCC(N)=O)C(=O)N[C@@H](C(=O)N[C@H](C(=O)N[C@@H](CO)C(=O)N[C@H]1C(=O)N[C@@H](C)C(=O)N[C@@H](CCCCN)C(=O)N[C@@H](C)C(=O)O[C@H]1C)[C@@H](C)CC)[C@@H](C)CC [Lys10,Ala11-teixobactin] (H-[dNMeF]IS[dQ][d(aIle)]IS[dT]AKA; ester 8-C)	8 µg/mL (≈ 6.81 µM)	>32 µg/mL	8 µg/mL (≈ 6.81 µM)	>32 µg/mL	2 µg/mL (≈ 1.7 µM)		moderate	4 µg/mL (≈ 3.41 µM)		good	
CC[C@H](C)[C@H](NC(=O)[C@@H](Cc1ccccc1)NC)C(=O)N[C@@H](CO)C(=O)N[C@H](CCC(N)=O)C(=O)N[C@@H](C(=O)N[C@H](C(=O)N[C@@H](CO)C(=O)N[C@H]1C(=O)N[C@@H](C)C(=O)N[C@@H](C)C(=O)N[C@@H]([C@@H](C)CC)C(=O)O[C@H]1C)[C@@H](C)CC)[C@@H](C)CC [Ala10-teixobactin]	4 µg/mL (≈ 3.45 µM)	8 µg/mL (≈ 6.9 µM)		>32 µg/mL	1 µg/mL (≈ 0.863 µM)		moderate	1 µg/mL (≈ 0.863 µM)			
lipobactin											two- to fourfold loss in activity
CC[C@H](C)[C@H](NC(=O)[C@H](NC(=O)[C@@H](CCC(N)=O)NC(=O)[C@H](CO)NC(=O)[C@H](C)NC(=O)[C@@H](Cc1ccccc1)NC)[C@@H](C)CC)C(=O)N[C@@H](CO)C(=O)N[C@H]1C(=O)N[C@@H](C)C(=O)N[C@@H](CCCCN)C(=O)N[C@@H]([C@@H](C)CC)C(=O)O[C@H]1C [Ala2,Lys10-teixobactin] (H-[dNMeF]AS[dQ][d(aIle)]IS[dT]AKI; ester 8-C)	32 µg/mL (≈ 27.2 µM)	>32 µg/mL	32 µg/mL (≈ 27.2 µM)	>32 µg/mL	32 µg/mL (≈ 27.2 µM)		poor	>32 µg/mL		good	
CC[C@H](C)[C@H](NC(=O)[C@@H](Cc1ccccc1)NC)C(=O)N[C@@H](CO)C(=O)N[C@H](C)C(=O)N[C@@H](C(=O)N[C@H](C(=O)N[C@@H](CO)C(=O)N[C@H]1C(=O)N[C@@H](C)C(=O)N[C@@H](CCCCN)C(=O)N[C@@H]([C@@H](C)CC)C(=O)O[C@H]1C)[C@@H](C)CC)[C@@H](C)CC [D-Ala4,Lys10-teixobactin] (H-[dNMeF]IS[dA][d(aIle)]IS[dT]AKI; ester 8-C)	4 µg/mL (≈ 3.45 µM)		4 µg/mL (≈ 3.45 µM)	>32 µg/mL	2 µg/mL (≈ 1.72 µM)		moderate	1 µg/mL (≈ 0.862 µM)		good	
CC[C@H](C)[C@H](NC(=O)[C@@H](Cc1ccccc1)NC)C(=O)N[C@@H](C)C(=O)N[C@H](CCC(N)=O)C(=O)N[C@@H](C(=O)N[C@H](C(=O)N[C@@H](CO)C(=O)N[C@H]1C(=O)N[C@@H](C)C(=O)N[C@@H](CCCCN)C(=O)N[C@@H]([C@@H](C)CC)C(=O)O[C@H]1C)[C@@H](C)CC)[C@@H](C)CC [Ala3,Lys10-teixobactin] (H-[dNMeF]IA[dQ][d(aIle)]IS[dT]AKI; ester 8-C)	1 µg/mL (≈ 0.833 µM)	4 µg/mL (≈ 3.33 µM)	1 µg/mL (≈ 0.833 µM)	>32 µg/mL	0.5 µg/mL (≈ 0.416 µM)		good	0.5 µg/mL (≈ 0.416 µM)			
CC[C@H](C)[C@H](NC(=O)[C@@H](Cc1ccccc1)NC)C(=O)N[C@@H](CO)C(=O)N[C@H](CCC(N)=O)C(=O)N[C@@H](C(=O)N[C@@H](C)C(=O)N[C@@H](CO)C(=O)N[C@H]1C(=O)N[C@@H](C)C(=O)N[C@@H](CCCCN)C(=O)N[C@@H]([C@@H](C)CC)C(=O)O[C@H]1C)[C@@H](C)CC [Ala6,Lys10-teixobactin] (H-[dNMeF]IS[dQ][d(aIle)]AS[dT]AKI; ester 8-C)	>32 µg/mL	>32 µg/mL	>32 µg/mL	>32 µg/mL	>32 µg/mL		poor	>32 µg/mL		good	
CC[C@H](C)[C@H](NC(=O)[C@@H](C)NC(=O)[C@@H](CCC(N)=O)NC(=O)[C@H](CO)NC(=O)[C@@H](NC(=O)[C@@H](Cc1ccccc1)NC)[C@@H](C)CC)C(=O)N[C@@H](CO)C(=O)N[C@H]1C(=O)N[C@@H](C)C(=O)N[C@@H](CCCCN)C(=O)N[C@@H]([C@@H](C)CC)C(=O)O[C@H]1C [D-Ala5,Lys10-teixobactin] (HELM PEPTIDE1{[CN[C@H](Cc1ccccc1)C(=O)[*:2]].I.S.[dQ].[dA].I.S.[C[C@H](O[*:3])[C@@H](N[*:1])C(=O)[*:2]].A.K.I}$PEPTIDE1,PEPTIDE1,8:R3-11:R2$$$V2.0)		>32 µg/mL		>32 µg/mL			poor	>32 µg/mL		good	
CC[C@H](C)[C@H](NC(=O)[C@@H](Cc1ccccc1)NC)C(=O)N[C@@H](CO)C(=O)N[C@H](CCC(N)=O)C(=O)N[C@@H](C(=O)N[C@H](C(=O)N[C@@H](C)C(=O)N[C@H]1C(=O)N[C@@H](C)C(=O)N[C@@H](CCCCN)C(=O)N[C@@H]([C@@H](C)CC)C(=O)O[C@H]1C)[C@@H](C)CC)[C@@H](C)CC [Ala7,Lys10-teixobactin] (H-[dNMeF]IS[dQ][d(aIle)]IA[dT]AKI; ester 8-C)	32 µg/mL (≈ 26.7 µM)	>32 µg/mL	32 µg/mL (≈ 26.7 µM)	>32 µg/mL			poor	>32 µg/mL		good	
CC[C@H](C)[C@H](NC(=O)[C@@H](C)NC)C(=O)N[C@@H](CO)C(=O)N[C@H](CCC(N)=O)C(=O)N[C@@H](C(=O)N[C@H](C(=O)N[C@@H](CO)C(=O)N[C@H]1C(=O)N[C@@H](C)C(=O)N[C@@H](CCCCN)C(=O)N[C@@H]([C@@H](C)CC)C(=O)O[C@H]1C)[C@@H](C)CC)[C@@H](C)CC [N-Me-D-Ala1,Lys10-teixobactin]	>32 µg/mL	>32 µg/mL	>32 µg/mL	>32 µg/mL	>32 µg/mL		poor	>32 µg/mL		good	
